Experimental data taken from ChEMBL document CHEMBL4732137, “Insight on [1,3]thiazolo[4,5-e]isoindoles as tubulin polymerization inhibitors” (Eur J Med Chem, 2021).
Active and inactive are the calls of the source. No cut-off for these calls is given here.

Tests used:
[1] = Antiproliferative activity against human Panel NCI-57 (57 carcinoma cell lines) measured after 48 hrs by SRB assay; format: functional
Outline: (§1)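 Full NCI human tumor cell line panel; selected compounds tested at five doses, 10^-4 to 10^-8 M, with growth inhibition summarised as the mean graph mid-point (MG_MID) across the panel.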

HeLa [2] = experiment: Cell cycle arrest in human HeLa cells assessed as accumulation at G2/M phase at 10 uM measured after 24 hrs by propidium iodide staining based flow cytometry relative to control; format: functional
Outline: (§2)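 HeLa cells exposed 24 h at 0.1, 1 and 10 µM; fixed, labelled with propidium iodide and analysed by flow cytometry for the fraction in each cycle phase; mean ± SEM of three experiments.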

HeLa [3] = experiment: Cell cycle arrest in human HeLa cells assessed as reduction in accumulation at G1 phase at 0.1 to 10 uM measured after 24 hrs by propidium iodide staining based flow cytometry; format: functional; details: dose 0.1-10 µM; outline: as §2
HeLa [4] = experiment: Cell cycle arrest in human HeLa cells assessed as reduction in accumulation at S phase at 0.1 to 10 uM measured after 24 hrs by propidium iodide staining based flow cytometry; format: functional; details: dose 0.1-10 µM; outline: as §2
HeLa [5] = experiment: Cell cycle arrest in human HeLa cells assessed as increase in cyclin B1 expression at 10 uM measured after 24 hrs by Western blot analysis; format: functional, cell-based
Outline: (§3)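 HeLa cells treated 24 h at 1 or 10 µM, washed in cold PBS, lysed on ice 30 min, protein quantified by BCA; western blot for cdc25c, p-cdc2 Y15 and cyclin B1, membranes stripped and reprobed for vinculin as loading control.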

HeLa [6] = experiment: Induction of apoptosis in human HeLa cells assessed as increase in annexin-V positive cells at 10 uM measured after 24 hrs by Annexin V-FITC/propidium iodide staining based flow cytometry; format: functional, cell-based
Outline: (§4)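 HeLa cells incubated 24 or 48 h at the stated concentrations, double stained with annexin V-FITC and PI, and surface phosphatidylserine measured by flow cytometry to separate live, early apoptotic, late apoptotic and necrotic cells; mean ± SEM of three independent experiments; p vs control.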

HeLa [7] = experiment: Induction of apoptosis in human HeLa cells at 10 uM measured after 48 hrs by Annexin V-FITC/propidium iodide staining based flow cytometry; format: functional, cell-based; outline: as §4
HeLa [8] = experiment: Induction of apoptosis in human HeLa cells assessed as increase in necrotic cells at 10 uM measured after 48 hrs by Annexin V-FITC/propidium iodide staining based flow cytometry; format: functional, cell-based; outline: as §4
HeLa [9] = experiment: Induction of mitochondrial potential loss in human HeLa cells measured after 24 to 48 hrs by JC1 staining based flow cytometry; format: functional, cell-based; details: dose 1-10 µM, time 24-48 hrs
Outline: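 Mitochondrial membrane potential in HeLa cells after 24 or 48 h at 1 and 10 µM; JC-1 staining, excitation 490 nm, monomer emission at 530 nm versus aggregate at 590 nm […], read by flow cytometry; mean ± SEM, three independent experiments.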

HeLa [10] = experiment: Induction of apoptosis in human HeLa cells assessed as increase in PARP cleavage at 10 uM measured after 24 hrs by Western blot analysis; format: functional, cell-based
Outline: (§5)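 After 24 h exposure of HeLa cells to 1 or 10 µM, lysates were blotted for cleaved caspase-9 and PARP; primary antibodies 2 h at room temperature, peroxidase secondary 1 h, ECL detection, vinculin reprobe for equal loading.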

HeLa [11] = experiment: Induction of apoptosis in human HeLa cells assessed as increase in caspase-9 activation at 10 uM measured after 24 hrs by Western blot analysis; format: functional, cell-based; outline: as §5
[12] = Inhibition of bovine brain tubulin assembly by turbidimetry based spectrophotometric method; set-up: species or system Bos taurus
Tubulin (Homo sapiens) [13] = target: T1, Tubulin (Homo sapiens) (UniProt P68371+Q9H4B7+P0DPH7+P68366+Q13509+Q71U36+P04350+Q3ZCM7+P07437+P68363+Q9BQE3+Q6PEY2+Q13885+Q9BVA1+Q9BUF5); experiment: Inhibition of [3H]colchicine binding to tubulin (unknown origin) at 50 uM by DEAE-cellulose filter method relative to control; format: protein-complex assay
[14] = Antiproliferative activity against human Panel NCI-55 (55 carcinoma cell lines) measured after 48 hrs by SRB assay; format: functional; outline: as §1
HeLa [15] = experiment: Cell cycle arrest in human HeLa cells assessed as increase in accumulation at G2/M phase measured after 24 hrs by propidium iodide staining based flow cytometry; format: functional; details: dose 0.1-10 µM; outline: as §2
HeLa [16] = experiment: Cell cycle arrest in human HeLa cells assessed as reduction in total cdc25c expression at 10 uM measured after 24 hrs by Western blot analysis; format: functional, cell-based; outline: as §3
HeLa [17] = experiment: Cell cycle arrest in human HeLa cells assessed as reduction in phosphorylated cdc2 expression at 10 uM measured after 24 hrs by Western blot analysis; format: functional, cell-based; outline: as §3
[18] = Antiproliferative activity against human Panel NCI-56 (56 carcinoma cell lines) measured after 48 hrs by SRB assay; format: functional; outline: as §1
Tubulin (Homo sapiens) [19] = target: T1, Tubulin (Homo sapiens); experiment: Inhibition of [3H]colchicine binding to tubulin (unknown origin) at 5 uM by DEAE-cellulose filter method relative to control; format: protein-complex assay

IC50 [12] [µM] | inhibition (Tubulin (Homo sapiens) [13]) [%] | SMILES | GI50 [1] [nM] | Activity (HeLa [2]) [%] | Activity (HeLa [3]) | Activity (HeLa [4]) | Activity (HeLa [5]) | Activity (HeLa [6]) | Activity (HeLa [7]) | Activity (HeLa [8]) | Activity (HeLa [9]) | Activity (HeLa [10]) | Activity (HeLa [11]) | GI50 [18] [nM] | also measured
12 | 41 | COc1ccc(Cn2c(Br)c3c(c2-c2cc(OC)c(OC)c(OC)c2)CCc2sc(NC(C)=O)nc2-3)cc1 |  |  |  |  |  |  |  |  |  |  |  |  | GI50 [14]: 610 nM
> 20 |  | COc1cc(-c2c3c(cn2S(=O)(=O)c2ccccc2)-c2nc(N)sc2CC3)cc(OC)c1OC | 220 | >70 | Active | Active | Active | Active | Active | Active | Dose-dependent effect | Active | Active |  | Activity (HeLa [15]): Dose-dependent effect; Activity (HeLa [16]): Active; Activity (HeLa [17]): Active
> 20 |  | Nc1nc2c(s1)CCc1c-2c(Br)n(Cc2ccccc2)c1Br |  |  |  |  |  |  |  |  |  |  |  | 530 | 

More lines, now with the values behind:

SMILES | IC50 [12] [µM] | inhibition (Tubulin (Homo sapiens) [13]) [%] | GI50 [1] [nM] | Activity (HeLa [2]) [%] | Activity (HeLa [3]) | Activity (HeLa [4]) | Activity (HeLa [5]) | Activity (HeLa [6]) | Activity (HeLa [7]) | Activity (HeLa [8]) | Activity (HeLa [9]) | Activity (HeLa [10]) | Activity (HeLa [11]) | GI50 [18] [nM] | also measured
COc1ccc(Cn2c(Br)c3c(c2-c2cc(OC)c(OC)c(OC)c2)CCc2sc(N)nc2-3)cc1 | > 20 | 22 | 210 | >70 | Active | Active | Active | Active | Active | Active | Dose-dependent effect | Active | Active |  | 
O=C(Nc1nc2c(s1)CCc1c-2c(Br)n(Cc2ccccc2)c1Br)c1ccccc1 | > 20 |  |  |  |  |  |  |  |  |  |  |  |  | 1200 | 
COc1ccc(Cn2c(Br)c3c(c2Br)-c2nc(N)sc2CC3)cc1 | 7.8 | 60 |  |  |  |  |  |  |  |  |  |  |  | 410 | inhibition (Tubulin (Homo sapiens) [19]): 11%
